According to ChEMBL document CHEMBL5107946, “SF5- and SCF3-substituted tetrahydroquinoline compounds as potent bactericidal agents against multidrug-resistant persister Gram-positive bacteria” (RSC Med Chem, 2021):
Values after ≈ are worked out from the molar mass of the structure shown. Active and inactive are the calls of the source.

What was measured:
[1] = system: Staphylococcus aureus; assay: Antibacterial activity against methicillin-resistant Staphylococcus aureus USA300 assessed as fold increase in MIC incubated for 30 days by resistance development based broth microdilution assay; assay type: functional; settings: time 30 day
In short: (§1)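 Multi-step resistance selection over 30 days. MIC determined first. Each day, 5 μL from the turbid well just below the MIC was diluted 1:1000 in CA-MHB and used as inoculum for the next broth microdilution MIC. Resistance defined as a rise of more than four-fold over the starting MIC.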

[2] = system: Staphylococcus aureus; assay: Antibacterial activity against methicillin-resistant Staphylococcus aureus ATCC 33592 assessed as fold increase in MIC incubated for 30 days by resistance development based broth microdilution assay; assay type: functional; settings: time 30 day; in short: as §1
[3] = system: Enterococcus faecalis; assay: Antibacterial activity against vancomycin-resistant Enterococcus faecalis ATCC 51575 assessed as bacterial growth inhibition incubated for 18 to 20 hrs by CLSI based broth microdilution assay; assay type: functional; settings: time 18-20 hrs
In short: (§2)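 CLSI broth microdilution; compounds and control antibiotics made up at 10 mg mL−1 in DMSO (stock), serially diluted 1:2 across the plate. Inoculum adjusted to 0.5 McFarland, then diluted 1:100 into wells. Plates incubated static at 37 °C for 18–20 h before MIC read.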

[4] = system: Staphylococcus aureus; assay: Bactericidal activity against methicillin-resistant Staphylococcus aureus USA300 assessed as reduction in colony forming unit incubated for 20 hrs; assay type: functional
In short: (§3)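 Follows the broth microdilution MIC plate. 4 μL taken from each well without growth, spotted in duplicate on tryptic soy agar and incubated static at 37 °C for 20 h. MBC taken as the concentration giving 99.9% reduction in CFU.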

[5] = system: Enterococcus faecalis; assay: Bactericidal activity against vancomycin-resistant Enterococcus faecalis ATCC 51575 assessed as reduction in colony forming unit incubated for 20 hrs; assay type: functional; in short: as §3
[6] = system: Enterococcus faecalis; assay: Antibacterial activity against Enterococcus faecalis ATCC 29212 assessed as bacterial growth inhibition incubated for 18 to 20 hrs by CLSI based broth microdilution assay; assay type: functional; settings: time 18-20 hrs; in short: as §2
[7] = system: Staphylococcus aureus; assay: Bactericidal activity against methicillin-resistant Staphylococcus aureus ATCC 33592 assessed as reduction in colony forming unit incubated for 20 hrs; assay type: functional; in short: as §3
[8] = system: Staphylococcus aureus; assay: Bactericidal activity against Staphylococcus aureus ATCC 25923 assessed as reduction in colony forming unit incubated for 20 hrs; assay type: functional; in short: as §3
[9] = system: Enterococcus faecium; assay: Antibacterial activity against vancomycin-resistant Enterococcus faecium ATCC 700221 assessed as bacterial growth inhibition incubated for 18 to 20 hrs by CLSI based broth microdilution assay
[10] = system: Enterococcus faecium; assay: Bactericidal activity against vancomycin-resistant Enterococcus faecium ATCC 700221 assessed as reduction in colony forming unit incubated for 20 hrs; settings: ATCC 700221, 20 h
[11] = system: Listeria monocytogenes; assay: Antibacterial activity against Listeria monocytogenes ATCC 19115 assessed as bacterial growth inhibition incubated for 18 to 20 hrs by CLSI based broth microdilution assay; assay type: functional; settings: time 18-20 hrs
In short: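 MIC by CLSI broth microdilution. Compounds were made as 10 mg mL−1 DMSO stocks and serially diluted 1:2. Inoculum was set to 0.5 McFarland and diluted 1:100 into the wells. Plates were incubated static at 37 °C for 18–20 h before reading the MIC.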

[12] = system: Enterococcus faecalis; assay: Bactericidal activity against Enterococcus faecalis ATCC 29212 assessed as reduction in colony forming unit incubated for 20 hrs; assay type: functional; in short: as §3
[13] = system: Cell membrane; assay: Induction of cell membrane disruption in persister Staphylococcus aureus ATCC 25923 at 32 ug/ml incubated for 6 hrs by scanning electron microscopy; settings: dose 32.0 µg/ml
[14] = system: Cell membrane; assay: Induction of cell membrane permeability in Staphylococcus aureus ATCC 25923 at 4 ug/ml by DiOC2 dye based flow cytometry assay; settings: dose 4.0 µg/ml
In short: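 Flow cytometry on S. aureus ATCC 25923 grown in TSB to exponential phase (OD600 0.2–0.3), then treated. Cells were washed twice in PBS and resuspended in buffer. To-PRO 3 iodide (red) and DiOC2 (green) were added and samples analysed immediately. The red/green ratio was used as the permeabilization readout, with bithionol 4 μg mL−1 as positive control.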

[15] = system: Staphylococcus aureus; assay: Antibacterial activity against Staphylococcus aureus ATCC 25923 assessed as bacterial growth inhibition at 16 ug/ml incubated for 18 to 20 hrs by CLSI based broth microdilution assay; assay type: functional, organism-based; settings: dose 16.0 µg/ml, time 18-20 hrs
In short: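 Single-concentration screen at 16 μg mL−1 final. Overnight TSB culture was diluted 1:1000 in cation-adjusted MHB and grown to early exponential phase. 1 mL of culture was added to compound in glass tubes and incubated overnight at 37 °C. OD600 was read and normalized to the DMSO control after subtracting medium-only OD.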

[16] = system: Staphylococcus aureus; assay: Antibacterial activity against methicillin-resistant Staphylococcus aureus ATCC 33592 assessed as bacterial growth inhibition incubated for 18 to 20 hrs by CLSI based broth microdilution assay; assay type: functional; settings: time 18-20 hrs; in short: as §2
[17] = system: Staphylococcus aureus; assay: Antibacterial activity against methicillin-resistant Staphylococcus aureus USA300 assessed as bacterial growth inhibition incubated for 18 to 20 hrs by CLSI based broth microdilution assay; assay type: functional; settings: time 18-20 hrs; in short: as §2
[18] = system: Staphylococcus aureus; assay: Antibacterial activity against Staphylococcus aureus ATCC 25923 assessed as bacterial growth inhibition incubated for 18 to 20 hrs by CLSI based broth microdilution assay; assay type: functional; settings: time 18-20 hrs; in short: as §2
[19] = system: Staphylococcus aureus; assay: Antibacterial activity against methicillin-resistant Staphylococcus aureus ST1312 (ARLG 1649) assessed as bacterial growth inhibition incubated for 18 to 20 hrs by CLSI based broth microdilution assay; assay type: functional; settings: time 18-20 hrs; in short: as §2
[20] = system: Staphylococcus aureus; assay: Antibacterial activity against methicillin-resistant Staphylococcus aureus ST239 (ARLG 1644) assessed as bacterial growth inhibition incubated for 18 to 20 hrs by CLSI based broth microdilution assay; assay type: functional; settings: time 18-20 hrs; in short: as §2
[21] = system: Staphylococcus aureus; assay: Antibacterial activity against methicillin-resistant Staphylococcus aureus ST239 (ARLG 1663) assessed as bacterial growth inhibition incubated for 18 to 20 hrs by CLSI based broth microdilution assay; assay type: functional; settings: time 18-20 hrs; in short: as §2
[22] = system: Staphylococcus aureus; assay: Antibacterial activity against methicillin-resistant Staphylococcus aureus ST239 (ARLG 1665) assessed as bacterial growth inhibition incubated for 18 to 20 hrs by CLSI based broth microdilution assay; assay type: functional; settings: time 18-20 hrs; in short: as §2

Compound | MIC [3] [µg/mL] | MIC [6] [µg/mL] | MIC [9] [µg/mL] | MIC [11] [µg/mL] | Activity [15] | MIC [18] [µg/mL] | other results
O=C(O)c1cn(C2CC2)c2cc(N3CCNCC3)c(F)cc2c1=O [CIPROFLOXACIN] |  |  |  |  |  |  | fold change (FC) [1]: 16; fold change (FC) [2]: 64
CN[C@H](CC(C)C)C(=O)N[C@H]1C(=O)N[C@@H](CC(N)=O)C(=O)N[C@H]2C(=O)N[C@H]3C(=O)N[C@H](C(=O)N[C@H](C(=O)O)c4cc(O)cc(O)c4-c4cc3ccc4O)[C@H](O)c3ccc(c(Cl)c3)Oc3cc2cc(c3O[C@@H]2O[C@H](CO)[C@@H](O)[C@H](O)[C@H]2O[C@H]2C[C@](C)(N)[C@H](O)[C@H](C)O2)Oc2ccc(cc2Cl)[C@H]1O [VANCOMYCIN] | > 128 | 2 (≈ 1.38 µM) | > 128 | 1 (≈ 0.69 µM) |  |  | MBC [4]: 2 µg/mL (≈ 1.38 µM); MBC [5]: > 128 µg/mL; MBC [7]: 2 µg/mL (≈ 1.38 µM); MBC [8]: 2 µg/mL (≈ 1.38 µM); MBC [10]: > 128 µg/mL; MBC [12]: 2 µg/mL (≈ 1.38 µM)
Oc1c(Cl)cc(Cl)cc1Sc1cc(Cl)cc(Cl)c1O |  |  |  |  |  |  | Activity [13]: Active; Activity [14]: Active
CC(=O)NC[C@H]1CN(c2ccc(N3CCOCC3)c(F)c2)C(=O)O1 [LINEZOLID] |  |  |  | 2 (≈ 5.93 µM) |  |  | MBC [4]: 64 µg/mL (≈ 190 µM); MBC [5]: > 128 µg/mL; MBC [7]: 64 µg/mL (≈ 190 µM); MBC [8]: 64 µg/mL (≈ 190 µM); MBC [10]: > 128 µg/mL; MBC [12]: 64 µg/mL (≈ 190 µM)
CC(C)Oc1ccc2c(c1)[C@H]1[C@@H]3CC[C@@H](C3)[C@H]1[C@H](c1c[nH]nc1C(F)(F)F)N2 |  |  |  |  | Active |  | 
FC(F)(F)c1ccc2c(c1)N[C@@H](c1c[nH]nc1C(F)(F)F)[C@@H]1[C@H]3CC[C@H](C3)[C@H]21 | 8 (≈ 19.9 µM) | 8 (≈ 19.9 µM) | 8 (≈ 19.9 µM) | 8 (≈ 19.9 µM) | Active | 4 (≈ 9.97 µM) | MIC [16]: 8 µg/mL (≈ 19.9 µM); MIC [17]: 8 µg/mL (≈ 19.9 µM)
FC(F)(F)c1n[nH]cc1[C@@H]1Nc2ccccc2[C@H]2[C@@H]3CC[C@@H](C3)[C@H]21 |  |  |  |  | Active |  | 
FS(F)(F)(F)(F)c1ccc2c(c1)[C@H]1[C@@H]3CC[C@@H](C3)[C@H]1[C@H](c1c[nH]cn1)N2 |  |  |  |  | Active | 8 (≈ 20.4 µM) | 
Cc1onc(-c2ccccc2)c1C(=O)N[C@@H]1C(=O)N2[C@@H]1SC(C)(C)[C@@H]2C(=O)O [OXACILLIN] |  |  |  |  |  |  | MIC [19]: 256 µg/mL (≈ 638 µM); MIC [20]: 512 µg/mL (≈ 1280 µM); MIC [21]: 256 µg/mL (≈ 638 µM); MIC [22]: 512 µg/mL (≈ 1280 µM)
FC(F)(F)Sc1ccc2c(c1)[C@H]1[C@@H]3CC[C@@H](C3)[C@H]1[C@H](c1c[nH]nc1C(F)(F)F)N2 | 8 (≈ 18.5 µM) | 8 (≈ 18.5 µM) | 4 (≈ 9.23 µM) | 4 (≈ 9.23 µM) | Active | 4 (≈ 9.23 µM) | MIC [16]: 2 µg/mL (≈ 4.61 µM); MIC [17]: 4 µg/mL (≈ 9.23 µM)
FC(F)(F)Oc1ccc2c(c1)[C@H]1[C@@H]3CC[C@@H](C3)[C@H]1[C@H](c1c[nH]nc1C(F)(F)F)N2 | 8 (≈ 19.2 µM) | 8 (≈ 19.2 µM) | 4 (≈ 9.58 µM) | 4 (≈ 9.58 µM) | Active | 4 (≈ 9.58 µM) | MIC [16]: 4 µg/mL (≈ 9.58 µM); MIC [17]: 8 µg/mL (≈ 19.2 µM)
FS(F)(F)(F)(F)c1ccc2c(c1)[C@H]1[C@@H]3CC[C@@H](C3)[C@H]1[C@H](c1cn[nH]c1)N2 |  |  |  |  | Active | 16 (≈ 40.9 µM) | 
Fc1ccc2c(c1)[C@H]1[C@@H]3CC[C@@H](C3)[C@H]1[C@H](c1c[nH]nc1C(F)(F)F)N2 |  |  |  |  | Active |  | 
FC(F)(F)c1n[nH]cc1-c1nc2ccc(S(F)(F)(F)(F)F)cc2c2c1[C@H]1CC[C@@H]2C1 | 8 (≈ 17.6 µM) | 8 (≈ 17.6 µM) | 8 (≈ 17.6 µM) | 8 (≈ 17.6 µM) | Active | 4 (≈ 8.78 µM) | MIC [16]: 8 µg/mL (≈ 17.6 µM); MIC [17]: 8 µg/mL (≈ 17.6 µM)
C/C(=C\C(=O)OCCCCCCCCC(=O)O)C[C@@H]1OC[C@H](C[C@@H]2O[C@H]2[C@@H](C)[C@H](C)O)[C@@H](O)[C@H]1O [MUPIROCIN] |  |  |  |  |  |  | fold change (FC) [2]: >250
O=C(O)c1ccc([C@@H]2Nc3ccc(S(F)(F)(F)(F)F)cc3[C@H]3[C@@H]4CC[C@@H](C4)[C@H]32)cc1 | 4 (≈ 8.98 µM) | 4 (≈ 8.98 µM) | 4 (≈ 8.98 µM) | 4 (≈ 8.98 µM) | Active | 4 (≈ 8.98 µM) | MIC [16]: 4 µg/mL (≈ 8.98 µM); MIC [17]: 16 µg/mL (≈ 35.9 µM)
FC(F)Oc1ccc2c(c1)[C@H]1[C@@H]3CC[C@@H](C3)[C@H]1[C@H](c1c[nH]nc1C(F)(F)F)N2 |  |  |  |  | Active |  | 
